Test results reported in article PMC5497724 (Cancer Science, 2017).

What was measured:
[1] = SCID mice, 4.4 mg/kg i.v.; 40% ethanol, 5% PEG 400, 55% normal saline; cited from earlier work
[2] = rats, given orally; cited from earlier work
HT1080 cells = assay: Western blot analysis of PI3K pathway and histone acetylation; assay type: cell-based, human; conditions: 3 h
Summary of the method: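 HT1080 cells in RPMI-1640 with 10% FBS were handled as in the proliferation assay: 8 × 10³ cells seeded, 24 h at 37°C. Cells were treated 3 h with test compound (in DMSO) at various concentrations. Reference treatments were 2.5 μM SAHA, 1 μM GDC-0941 or both. Western blots probed phospho-AKT (Ser473, Thr308), AKT, phospho-S6, S6, acetyl-histone H3 and β-actin.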

In the case of `C/C=C1\NC(=O)[C@H]2CSSCC/C=C/[C@H](CC(=O)N[C@H](C(C)C)C(=O)N2)OC(=O)[C@H](C(C)C)NC1=O` [FK228, Romidepsin], the AUC [1] is given as 1123 ng·h/mL and the “drug levels after oral dosing vs i.v.” value [2] is given as “lower and more erratic drug levels than i.v. treatment”.
With `CS(=O)(=O)N1CCN(Cc2cc3nc(-c4cccc5[nH]ncc45)nc(N4CCOCC4)c3s2)CC1` [GDC0941] the “phosphorylation of AKT and S6 (Western blot)” value (HT1080 cells) was “inhibited the phosphorylation of AKT and S6 ribosomal protein”.
With `O=C(CCCCCCC(=O)Nc1ccccc1)NO` [SAHA, Suberoylanilidehydroxamic acid] the “acetylation of histone H3 (Western blot)” value (HT1080 cells) was “promoted acetylation of histone H3”.
